According to ChEMBL document CHEMBL3259614, “Design, synthesis, and structure-activity relationship studies of novel fused heterocycles-linked triazoles with good activity and water solubility” (J Med Chem, 2014):
Values after ≈ are worked out from the molar mass of the structure shown.

What was measured:
Aspergillus fumigatus = test: Antimicrobial activity against Aspergillus fumigatus 7544 after 48 hrs by serial dilution method; type: functional; conditions: Aspergillus fumigatus, 7544, 48 h
How it was run: (§1)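 Broth serial dilution MIC in 96-well plates following NCCLS/CLSI methods. Compounds were dissolved in DMSO and serially diluted in growth medium, with incubation at 35 °C. […] C. parapsilosis 22019 served as the quality-control strain in each assay.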

Candida albicans [1] = test: Antimicrobial activity against Candida albicans SC5314 after 24 hrs by serial dilution method; type: functional; conditions: SC5314, 24 h; how it was run: as §1
Candida albicans [2] = test: Antimicrobial activity against Candida albicans Y0109 after 24 hrs by serial dilution method; type: functional; conditions: Y0109, 24 h; how it was run: as §1
Nakaseomyces glabratus = test: Antimicrobial activity against Candida glabrata 537 after 24 hrs by serial dilution method; type: functional; conditions: Nakaseomyces glabratus, 537, 24 h; how it was run: as §1
Cryptococcus neoformans = test: Antimicrobial activity against Cryptococcus neoformans 32609 after 72 hrs by serial dilution method; type: functional; conditions: Cryptococcus neoformans, 32609, 72 h; how it was run: as §1
Candida parapsilosis = test: Antimicrobial activity against Candida parapsilosis 22019 after 24 hrs by serial dilution method; type: functional; conditions: Lodderomyces parapsilosis, 22019, 24 h; how it was run: as §1
[3] = Aqueous solubility of the compound in phosphate buffer at pH 7.4; type: physicochemical
How it was run: (§2)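 Excess solid was stirred for 3 h in pH 1.2 hydrochloric acid or pH 7.4 phosphate buffer, then filtered through 0.45 μm. Absorbance at the UV maximum was compared with a methanol standard, C′ = A′C/A, with values reported in mg/mL. Determined at 30 °C; mean ± SD, n = 3.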

Candida albicans [4] = test: Antimicrobial activity against fluconazole-resistant Candida albicans J18 after 24 hrs by serial dilution method; type: functional; conditions: J18, 24 h
How it was run: (§3)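 Broth serial-dilution MIC in 96-well plates following NCCLS guidance. Compounds were dissolved in DMSO and serially diluted in growth medium. Clinical isolates came from a hospital collection. […] C. parapsilosis ATCC 22019 served as the quality-control strain in each assay.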

Candida albicans [5] = test: Antimicrobial activity against fluconazole-resistant Candida albicans 100 after 24 hrs by serial dilution method; type: functional; conditions: Candida albicans, 100, 24 h; how it was run: as §3
[6] = Aqueous solubility of the compound in hydrochloric acid solution at pH 1.2; type: physicochemical; how it was run: as §2
Candida albicans [7] = test: Antimicrobial activity against fluconazole-resistant Candida albicans 103 after 24 hrs by serial dilution method; type: functional; conditions: Candida albicans, 103, 24 h; how it was run: as §3
Candida albicans [8] = test: Antimicrobial activity against fluconazole-resistant Candida albicans J38 after 24 hrs by serial dilution method; type: functional; conditions: J38, 24 h; how it was run: as §3
Candida albicans [9] = test: Antimicrobial activity against fluconazole-resistant Candida albicans J28 after 24 hrs by serial dilution method; type: functional; conditions: J28, 24 h; how it was run: as §3

Compound: C[C@@H](N1CCc2sc(-c3ccncc3)cc2C1)[C@](O)(Cn1cncn1)c1ccc(F)cc1F
- MIC (Aspergillus fumigatus): > 32 µg/mL
- MIC (Candida albicans [1]): 1 µg/mL (≈ 2.14 µM)
- MIC (Candida albicans [2]): 2 µg/mL (≈ 4.28 µM)
- MIC (Nakaseomyces glabratus): 8 µg/mL (≈ 17.1 µM)
- MIC (Cryptococcus neoformans): 4 µg/mL (≈ 8.56 µM)
- MIC (Candida parapsilosis): 4 µg/mL (≈ 8.56 µM)

Compound: C[C@@H](N1CCc2sc(-c3cccnc3)cc2C1)[C@](O)(Cn1cncn1)c1ccc(F)cc1F
- MIC (Aspergillus fumigatus): 32 µg/mL (≈ 68.4 µM)
- MIC (Candida albicans [1]): 1 µg/mL (≈ 2.14 µM)
- MIC (Candida albicans [2]): 8 µg/mL (≈ 17.1 µM)
- MIC (Nakaseomyces glabratus): 2 µg/mL (≈ 4.28 µM)
- MIC (Cryptococcus neoformans): 4 µg/mL (≈ 8.56 µM)
- MIC (Candida parapsilosis): 4 µg/mL (≈ 8.56 µM)

Compound: C[C@@H](N1CCc2cc(Br)sc2C1)[C@](O)(Cn1cncn1)c1ccc(F)cc1F
- MIC (Aspergillus fumigatus): 32 µg/mL (≈ 68.2 µM)
- MIC (Candida albicans [1]): 1 µg/mL (≈ 2.13 µM)
- MIC (Candida albicans [2]): 0.5 µg/mL (≈ 1.07 µM)
- MIC (Nakaseomyces glabratus): 1 µg/mL (≈ 2.13 µM)
- MIC (Cryptococcus neoformans): 0.5 µg/mL (≈ 1.07 µM)
- MIC (Candida parapsilosis): 2 µg/mL (≈ 4.26 µM)

Compound: C[C@@H](N1CCc2cc(-c3ccncc3)sc2C1)[C@](O)(Cn1cncn1)c1ccc(F)cc1F
- MIC (Aspergillus fumigatus): 32 µg/mL (≈ 68.4 µM)
- MIC (Candida albicans [1]): 1 µg/mL (≈ 2.14 µM)
- MIC (Candida albicans [2]): 4 µg/mL (≈ 8.56 µM)
- MIC (Nakaseomyces glabratus): 2 µg/mL (≈ 4.28 µM)
- MIC (Cryptococcus neoformans): 1 µg/mL (≈ 2.14 µM)
- MIC (Candida parapsilosis): 2 µg/mL (≈ 4.28 µM)

Compound: C[C@@H](N1CCc2cc(-c3cccnc3)sc2C1)[C@](O)(Cn1cncn1)c1ccc(F)cc1F
- MIC (Aspergillus fumigatus): 8 µg/mL (≈ 17.1 µM)
- MIC (Candida albicans [1]): 0.5 µg/mL (≈ 1.07 µM)
- MIC (Candida albicans [2]): 1 µg/mL (≈ 2.14 µM)
- MIC (Nakaseomyces glabratus): 1 µg/mL (≈ 2.14 µM)
- MIC (Cryptococcus neoformans): 0.5 µg/mL (≈ 1.07 µM)
- MIC (Candida parapsilosis): 1 µg/mL (≈ 2.14 µM)

Compound: C[C@@H](N1CCc2cc(-c3cncnc3)sc2C1)[C@](O)(Cn1cncn1)c1ccc(F)cc1F
- MIC (Aspergillus fumigatus): 16 µg/mL (≈ 34.1 µM)
- MIC (Candida albicans [1]): 0.5 µg/mL (≈ 1.07 µM)
- MIC (Candida albicans [2]): 0.25 µg/mL (≈ 0.534 µM)
- MIC (Nakaseomyces glabratus): 1 µg/mL (≈ 2.13 µM)
- MIC (Cryptococcus neoformans): 0.5 µg/mL (≈ 1.07 µM)
- MIC (Candida parapsilosis): 0.5 µg/mL (≈ 1.07 µM)

Compound: C[C@@H](N1CCc2cc(-c3ccc(C#N)nc3)sc2C1)[C@](O)(Cn1cncn1)c1ccc(F)cc1F
- MIC (Aspergillus fumigatus): 32 µg/mL (≈ 65 µM)
- MIC (Candida albicans [1]): 2 µg/mL (≈ 4.06 µM)
- MIC (Candida albicans [2]): 4 µg/mL (≈ 8.12 µM)
- MIC (Nakaseomyces glabratus): 4 µg/mL (≈ 8.12 µM)
- MIC (Cryptococcus neoformans): 4 µg/mL (≈ 8.12 µM)
- MIC (Candida parapsilosis): 4 µg/mL (≈ 8.12 µM)

Compound: C[C@@H](N1CCc2nc(-c3cncnc3)sc2C1)[C@](O)(Cn1cncn1)c1ccc(F)cc1F.Cl
- solubility [3]: 14800 µg/mL

Compound: CS(=O)(=O)O.C[C@@H](N1CCc2nc(-c3cncnc3)sc2C1)[C@](O)(Cn1cncn1)c1ccc(F)cc1F
- solubility [3]: 12000 µg/mL

Compound: C[C@@H](N1CCc2nc(-c3cncnc3)sc2C1)[C@](O)(Cn1cncn1)c1ccc(F)cc1F.Cc1ccc(S(=O)(=O)O)cc1
- solubility [3]: 5800 µg/mL

Compound: C[C@@H](N1CCc2nc(-c3cncnc3)sc2C1)[C@](O)(Cn1cncn1)c1ccc(F)cc1F.O=S(=O)(O)O
- solubility [3]: 108000 µg/mL

Compound: Br.C[C@@H](N1CCc2nc(-c3cncnc3)sc2C1)[C@](O)(Cn1cncn1)c1ccc(F)cc1F
- solubility [3]: 12100 µg/mL

Compound: C[C@@H](N1CCc2nc(-c3cncnc3)sc2C1)[C@](O)(Cn1cncn1)c1ccc(F)cc1F.O=P(O)(O)O
- solubility [3]: 8330 µg/mL

Compound: C[C@@H](n1cnc2cc(Cl)ccc2c1=O)[C@](O)(Cn1cncn1)c1ccc(F)cc1F [ALBACONAZOLE]
- MIC (Aspergillus fumigatus): 0.5 µg/mL (≈ 1.16 µM)
- MIC (Candida albicans [4]): > 16 µg/mL
- MIC (Candida albicans [1]): 0.0078 µg/mL (≈ 0.0181 µM)
- MIC (Candida albicans [5]): 8 µg/mL (≈ 18.5 µM)
- MIC (Candida albicans [2]): ≤ 0.0312 µg/mL
- solubility [6]: 1 µg/mL (≈ 2.32 µM)
- MIC (Nakaseomyces glabratus): ≤ 0.0312 µg/mL
- MIC (Cryptococcus neoformans): ≤ 0.0312 µg/mL
- MIC (Candida albicans [7]): 4 µg/mL (≈ 9.26 µM)
- MIC (Candida albicans [8]): ≤ 0.0312 µg/mL
- MIC (Candida albicans [9]): ≤ 0.0312 µg/mL
- MIC (Candida parapsilosis): 0.0156 µg/mL (≈ 0.0361 µM)

Compound: C[C@@H]1[C@H](O)[C@@H](C)/C=C/C=C/C=C/C=C/C=C/C=C/C=C/[C@H](O[C@@H]2O[C@H](C)[C@@H](O)[C@H](N)[C@@H]2O)C[C@@H]2O[C@](O)(C[C@@H](O)C[C@@H](O)[C@H](O)CC[C@@H](O)C[C@@H](O)CC(=O)O[C@H]1C)C[C@H](O)[C@H]2C(=O)O [AMPHOTERICIN B]
- MIC (Aspergillus fumigatus): 4 µg/mL (≈ 4.33 µM)
- MIC (Candida albicans [1]): 1 µg/mL (≈ 1.08 µM)
- MIC (Candida albicans [2]): 1 µg/mL (≈ 1.08 µM)
- MIC (Nakaseomyces glabratus): 0.5 µg/mL (≈ 0.541 µM)
- MIC (Cryptococcus neoformans): 1 µg/mL (≈ 1.08 µM)
- MIC (Candida parapsilosis): 0.5 µg/mL (≈ 0.541 µM)

Compound: C[C@@H](c1nc(-c2ccc(C#N)cc2)cs1)[C@](O)(Cn1cncn1)c1ccc(F)cc1F [RAVUCONAZOLE]
- MIC (Aspergillus fumigatus): 1 µg/mL (≈ 2.29 µM)
- MIC (Candida albicans [1]): 0.0625 µg/mL (≈ 0.143 µM)
- MIC (Candida albicans [2]): 0.0625 µg/mL (≈ 0.143 µM)
- solubility [6]: 3 µg/mL (≈ 6.86 µM)
- MIC (Nakaseomyces glabratus): ≤ 0.125 µg/mL
- MIC (Cryptococcus neoformans): ≤ 0.0625 µg/mL
- MIC (Candida parapsilosis): 0.125 µg/mL (≈ 0.286 µM)

Compound: C[C@@H](c1ncncc1F)[C@](O)(Cn1cncn1)c1ccc(F)cc1F [VORICONAZOLE]
- MIC (Aspergillus fumigatus): 2 µg/mL (≈ 5.73 µM)
- MIC (Candida albicans [4]): > 16 µg/mL
- MIC (Candida albicans [1]): ≤ 0.0625 µg/mL
- MIC (Candida albicans [5]): > 16 µg/mL
- MIC (Candida albicans [2]): 0.0625 µg/mL (≈ 0.179 µM)
- solubility [6]: 1260 µg/mL (≈ 3620 µM)
- MIC (Nakaseomyces glabratus): ≤ 0.125 µg/mL
- MIC (Cryptococcus neoformans): 0.0625 µg/mL (≈ 0.179 µM)
- MIC (Candida albicans [7]): > 16 µg/mL
- MIC (Candida albicans [8]): 0.0625 µg/mL (≈ 0.179 µM)
- solubility [3]: 682 µg/mL (≈ 1950 µM)
- MIC (Candida albicans [9]): 0.0625 µg/mL (≈ 0.179 µM)
- MIC (Candida parapsilosis): 0.125 µg/mL (≈ 0.358 µM)
